Assay results: ChEMBL document CHEMBL1139340, “Synthesis, radiosynthesis, and biological evaluation of carbon-11 and fluorine-18 labeled reboxetine analogues: potential positron emission tomography radioligands for in vivo imaging of the norepinephrine transporter” (J Med Chem, 2009)

Columns and labels:
Liver [1] = experiment: Biodistribution in Sprague-Dawley rat liver at 300 uCi, iv after 5 mins; format: ADME, organism-based; conditions: in vivo
Lung [2] = experiment: Biodistribution in Sprague-Dawley rat lung at 300 uCi, iv after 15 mins; format: ADME, organism-based; conditions: in vivo, 0.25 h
Brain [3] = experiment: Biodistribution in Sprague-Dawley rat brain at 300 uCi, iv after 30 mins; format: ADME, organism-based; conditions: in vivo, 0.5 h
Heart [4] = experiment: Biodistribution in Sprague-Dawley rat heart at 300 uCi, iv after 15 mins; format: ADME, organism-based; conditions: in vivo, 0.25 h
Blood [5] = experiment: Biodistribution in Sprague-Dawley rat blood at 300 uCi, iv after 15 mins; format: ADME, organism-based; conditions: in vivo, 0.25 h
Muscle tissue [6] = experiment: Biodistribution in Sprague-Dawley rat muscle at 300 uCi, iv after 15 mins; format: ADME, organism-based; conditions: in vivo, 0.25 h
Lung [7] = experiment: Biodistribution in Sprague-Dawley rat lung at 300 uCi, iv after 30 mins; format: ADME, organism-based; conditions: in vivo, 0.5 h
Liver [8] = experiment: Biodistribution in Sprague-Dawley rat liver at 300 uCi, iv after 30 mins; format: ADME, organism-based; conditions: in vivo, 0.5 h
Pancreas [9] = experiment: Biodistribution in Sprague-Dawley rat pancreas at 300 uCi, iv after 15 mins; format: ADME, organism-based; conditions: in vivo, 0.25 h
[10] = Biodistribution in Sprague-Dawley rat testis at 300 uCi, iv after 30 mins; format: ADME, organism-based; conditions: in vivo, 0.5 h
[11] = Ratio of drug uptake in midbrain to caudate of awaken rhesus monkey at 15 to 20 mCi after by PET method; format: ADME, Macaca mulatta; conditions: in vivo
How it was run: (§1)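 Awake rhesus monkeys imaged on a high-resolution research tomograph (HRRT) for 120 min after radioligand injection; images coregistered with composite MRI to define regions; time-activity curves generated and highest ratio of regional uptake to caudate uptake taken.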

[12] = Ratio of drug uptake in pons to caudate of awaken rhesus monkey at 15 to 20 mCi after by PET method; format: ADME, Macaca mulatta; conditions: in vivo; how it was run: as §1
Spleen [13] = experiment: Biodistribution in Sprague-Dawley rat spleen at 300 uCi, iv after 5 mins; format: ADME, organism-based; conditions: in vivo
Kidney [14] = experiment: Biodistribution in Sprague-Dawley rat kidney at 300 uCi, iv after 5 mins; format: ADME, organism-based; conditions: in vivo
Heart [15] = experiment: Biodistribution in Sprague-Dawley rat heart at 300 uCi, iv after 30 mins; format: ADME, organism-based; conditions: in vivo, 0.5 h
[16] = Ratio of drug uptake in cerebellum to caudate of awaken rhesus monkey at 15 to 20 mCi after by PET method; format: ADME, tissue-based, Macaca mulatta; conditions: in vivo
How it was run: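 Awake rhesus monkeys imaged on a high-resolution research tomograph for 120 min after injection of the ¹¹C tracer. Images coregistered with composite MRI to define regions of interest. Highest cerebellum-to-caudate uptake ratio read from the time-activity curves.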

Blood [17] = experiment: Biodistribution in Sprague-Dawley rat blood at 300 uCi, iv after 5 mins; format: ADME, organism-based; conditions: in vivo
[18] = Ratio of drug uptake in thalamus to caudate of awaken rhesus monkey at 15 to 20 mCi after by PET method; format: ADME, Macaca mulatta; conditions: in vivo; how it was run: as §1
Pancreas [19] = experiment: Biodistribution in Sprague-Dawley rat pancreas at 300 uCi, iv after 30 mins; format: ADME, organism-based; conditions: in vivo, 0.5 h
Lung [20] = experiment: Biodistribution in Sprague-Dawley rat lung at 300 uCi, iv after 60 mins; format: ADME, organism-based; conditions: in vivo, 1 h
Muscle tissue [21] = experiment: Biodistribution in Sprague-Dawley rat muscle at 300 uCi, iv after 30 mins; format: ADME, organism-based; conditions: in vivo, 0.5 h
Bone [22] = experiment: Biodistribution in Sprague-Dawley rat bone at 300 uCi, iv after 5 mins; format: ADME, organism-based, Bone element; conditions: in vivo
Bone [23] = experiment: Biodistribution in Sprague-Dawley rat bone at 300 uCi, iv after 15 mins; format: ADME, organism-based, Bone element; conditions: in vivo, 0.25 h
Pancreas [24] = experiment: Biodistribution in Sprague-Dawley rat pancreas at 300 uCi, iv after 60 mins; format: ADME, organism-based; conditions: in vivo, 1 h
[25] = Biodistribution in Sprague-Dawley rat testis at 300 uCi, iv after 60 mins; format: ADME, organism-based; conditions: in vivo, 1 h
[26] = Ratio of drug uptake in midbrain to caudate of anesthetized rhesus monkey at 15 to 20 mCi after 85 mins postinjection by microPET; format: ADME, organism-based, Macaca mulatta; conditions: in vivo
How it was run: (§2)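 Anesthetized adult male rhesus monkeys given 15–20 mCi of the ¹¹C tracer, alone or after desipramine (0.125 or 0.25 mg/kg) 40 min beforehand. MicroPET emission collected continuously for 125 min and binned. ROIs drawn manually on anatomical landmarks to give time-activity curves. Region-to-caudate uptake ratio taken at 85 min postinjection.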

[27] = Ratio of drug uptake in thalamus to caudate of anesthetized rhesus monkey at 15 to 20 mCi pretreated with 0.125 mg/kg desipramine by microPET; format: ADME, organism-based, Macaca mulatta; design: dose 0.125 mg/kg; conditions: in vivo
How it was run: (§3)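 Anesthetized adult male rhesus monkeys imaged on a microPET P4 system after injection of 15–20 mCi of the 11C-labeled radioligand. Desipramine was given 40 min before radiotracer injection. Emission data were collected continuously for 125 min and binned. ROIs were drawn manually on anatomical landmarks in the reconstructed images. The ratio of region-of-interest to caudate uptake was taken from time-activity curves at 85 min postinjection.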

[28] = Biodistribution in Sprague-Dawley rat testis at 300 uCi, iv after 5 mins; format: ADME, organism-based; conditions: in vivo
Spleen [29] = experiment: Biodistribution in Sprague-Dawley rat spleen at 300 uCi, iv after 60 mins; format: ADME, organism-based; conditions: in vivo, 1 h
Brain [30] = experiment: Biodistribution in Sprague-Dawley rat brain at 300 uCi, iv after 60 mins; format: ADME, organism-based; conditions: in vivo, 1 h
Brain [31] = experiment: Biodistribution in Sprague-Dawley rat brain at 300 uCi, iv after 5 mins; format: ADME, organism-based; conditions: in vivo
Kidney [32] = experiment: Biodistribution in Sprague-Dawley rat kidney at 300 uCi, iv after 15 mins; format: ADME, organism-based; conditions: in vivo, 0.25 h
Kidney [33] = experiment: Biodistribution in Sprague-Dawley rat kidney at 300 uCi, iv after 30 mins; format: ADME, organism-based; conditions: in vivo, 0.5 h
[34] = Ratio of drug uptake in thalamus to caudate of anesthetized rhesus monkey at 15 to 20 mCi after 85 mins postinjection by microPET; format: ADME, organism-based, Macaca mulatta; conditions: in vivo
How it was run: (§4)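 Anesthetized adult male rhesus monkeys scanned on a microPET P4 after 15–20 mCi of the 11C radioligand; emission collected continuously for 125 min, binned, time-activity curves from manually drawn anatomical ROIs; regional uptake divided by caudate uptake (caudate as NET-poor reference) at 85 min postinjection, at baseline.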

[35] = Ratio of drug uptake in cerebellum to caudate of anesthetized rhesus monkey at 15 to 20 mCi pretreated with 0.125 mg/kg desipramine by microPET; format: ADME, organism-based, Macaca mulatta; design: dose 0.125 mg/kg; conditions: in vivo; how it was run: as §3
Spleen [36] = experiment: Biodistribution in Sprague-Dawley rat spleen at 300 uCi, iv after 30 mins; format: ADME, organism-based; conditions: in vivo, 0.5 h
Kidney [37] = experiment: Biodistribution in Sprague-Dawley rat kidney at 300 uCi, iv after 60 mins; format: ADME, organism-based; conditions: in vivo, 1 h
Brain [38] = experiment: Biodistribution in Sprague-Dawley rat brain at 300 uCi, iv after 15 mins; format: ADME, organism-based; conditions: in vivo, 0.25 h
Liver [39] = experiment: Biodistribution in Sprague-Dawley rat liver at 300 uCi, iv after 15 mins; format: ADME, organism-based; conditions: in vivo, 0.25 h
Lung [40] = experiment: Biodistribution in Sprague-Dawley rat lung at 300 uCi, iv after 5 mins; format: ADME, organism-based; conditions: in vivo
Blood [41] = experiment: Biodistribution in Sprague-Dawley rat blood at 300 uCi, iv after 30 mins; format: ADME, organism-based; conditions: in vivo, 0.5 h
[42] = Ratio of drug uptake in pons to caudate of anesthetized rhesus monkey at 15 to 20 mCi pretreated with 0.125 mg/kg desipramine by microPET; format: ADME, organism-based, Macaca mulatta; design: dose 0.125 mg/kg; conditions: in vivo; how it was run: as §3
Blood [43] = experiment: Biodistribution in Sprague-Dawley rat blood at 300 uCi, iv after 60 mins; format: ADME, organism-based; conditions: in vivo, 1 h
Liver [44] = experiment: Biodistribution in Sprague-Dawley rat liver at 300 uCi, iv after 60 mins; format: ADME, organism-based; conditions: in vivo, 1 h
[45] = Ratio of drug uptake in pons to caudate of anesthetized rhesus monkey at 15 to 20 mCi after 85 mins postinjection by microPET; format: ADME, organism-based, Macaca mulatta; conditions: in vivo; how it was run: as §4
Heart [46] = experiment: Biodistribution in Sprague-Dawley rat heart at 300 uCi, iv after 5 mins; format: ADME, organism-based; conditions: in vivo
[47] = Biodistribution in Sprague-Dawley rat testis at 300 uCi, iv after 15 mins; format: ADME, organism-based; conditions: in vivo, 0.25 h
Bone [48] = experiment: Biodistribution in Sprague-Dawley rat bone at 300 uCi, iv after 60 mins; format: ADME, organism-based, Bone element; conditions: in vivo, 1 h
Muscle tissue [49] = experiment: Biodistribution in Sprague-Dawley rat muscle at 300 uCi, iv after 60 mins; format: ADME, organism-based; conditions: in vivo, 1 h
Heart [50] = experiment: Biodistribution in Sprague-Dawley rat heart at 300 uCi, iv after 60 mins; format: ADME, organism-based; conditions: in vivo, 1 h
[51] = Ratio of drug uptake in cerebellum to caudate of anesthetized rhesus monkey at 15 to 20 mCi after 85 mins postinjection by microPET; format: ADME, organism-based, Macaca mulatta; conditions: in vivo; how it was run: as §2
Muscle tissue [52] = experiment: Biodistribution in Sprague-Dawley rat muscle at 300 uCi, iv after 5 mins; format: ADME, organism-based; conditions: in vivo
Pancreas [53] = experiment: Biodistribution in Sprague-Dawley rat pancreas at 300 uCi, iv after 5 mins; format: ADME, organism-based; conditions: in vivo
Spleen [54] = experiment: Biodistribution in Sprague-Dawley rat spleen at 300 uCi, iv after 15 mins; format: ADME, organism-based; conditions: in vivo, 0.25 h
[55] = Ratio of drug uptake in midbrain to caudate of anesthetized rhesus monkey at 15 to 20 mCi pretreated with 0.125 mg/kg desipramine by microPET; format: ADME, organism-based, Macaca mulatta; design: dose 0.125 mg/kg; conditions: in vivo; how it was run: as §3
Bone [56] = experiment: Biodistribution in Sprague-Dawley rat bone at 300 uCi, iv after 30 mins; format: ADME, organism-based, Bone element; conditions: in vivo, 0.5 h

[11CH3]c1ccccc1O[C@@H](c1ccccc1)[C@@H]1CNCCO1
Drug uptake (Liver [1]): 0.28 % ID/g | Drug uptake (Lung [2]): 6.92 % ID/g | Drug uptake (Brain [3]): 0.55 % ID/g | Drug uptake (Heart [4]): 1.49 % ID/g | Drug uptake (Blood [5]): 0.05 % ID/g | Drug uptake (Muscle tissue [6]): 0.22 % ID/g | Drug uptake (Lung [7]): 3.63 % ID/g | Drug uptake (Liver [8]): 0.46 % ID/g | Drug uptake (Pancreas [9]): 0.83 | Drug uptake [10]: 0.19 % ID/g | Ratio [11]: 1.2 | Ratio [12]: 1.13 | Drug uptake (Spleen [13]): 3.5 % ID/g | Drug uptake (Kidney [14]): 2.66 % ID/g | Drug uptake (Heart [15]): 1.07 % ID/g | Ratio [16]: 0.93 | Drug uptake (Blood [17]): 0.13 % ID/g | Ratio [18]: 1.25 | Drug uptake (Pancreas [19]): 0.77 % ID/g | Drug uptake (Lung [20]): 1.98 % ID/g | Drug uptake (Muscle tissue [21]): 0.22 % ID/g | Drug uptake (Bone [22]): 0.48 % ID/g | Drug uptake (Bone [23]): 0.37 % ID/g | Drug uptake (Pancreas [24]): 0.63 % ID/g | Drug uptake [25]: 0.15 % ID/g | Ratio [26]: 1.43 | Ratio [27]: 1.1 | Drug uptake [28]: 0.18 % ID/g | Drug uptake (Spleen [29]): 0.49 % ID/g | Drug uptake (Brain [30]): 0.25 % ID/g | Drug uptake (Brain [31]): 0.9 % ID/g | Drug uptake (Kidney [32]): 0.85 % ID/g | Drug uptake (Kidney [33]): 0.56 % ID/g | Ratio [34]: 1.3 | Ratio [35]: 1.04 | Drug uptake (Spleen [36]): 1.13 % ID/g | Drug uptake (Kidney [37]): 0.31 % ID/g | Drug uptake (Brain [38]): 0.72 % ID/g | Drug uptake (Liver [39]): 0.77 % ID/g | Drug uptake (Lung [40]): 15.3 % ID/g | Drug uptake (Blood [41]): 0.05 % ID/g | Ratio [42]: 1.13 | Drug uptake (Blood [43]): 0.04 % ID/g | Drug uptake (Liver [44]): 0.29 % ID/g | Ratio [45]: 1.44 | Drug uptake (Heart [46]): 3.43 % ID/g | Drug uptake [47]: 0.18 % ID/g | Drug uptake (Bone [48]): 0.17 % ID/g | Drug uptake (Muscle tissue [49]): 0.22 % ID/g | Drug uptake (Heart [50]): 0.62 % ID/g | Ratio [51]: 1.25 | Drug uptake (Muscle tissue [52]): 0.25 % ID/g | Drug uptake (Pancreas [53]): 1.59 % ID/g | Drug uptake (Spleen [54]): 1.79 % ID/g | Ratio [55]: 1.2 | Drug uptake (Bone [56]): 0.2 % ID/g
